High-throughput results (PubChem BioAssay)
Shown is part of a subset that was picked to be rich in hits.
S1P3 antag: S1P3 (human) receptor antagonism; 170,000 tested, 0.27% active; inhibition, % at 4.98 µM; CHO S1P3 NFAT-BLA reporter, FRET fluorescence, antagonist mode; Q99500;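 active = inhibition above the plate cutoff, the mean inhibition of test wells on that plate plus 3 SD, cut at about 28% in these data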;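 also: cells challenged with S1P at its EC80 of 0.8 µM; blue over green emission ratio from cleaved BLA substrate after 4 h stimulation; 0% = S1P-stimulated wells and 100% = unstimulated DMSO-only wells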
Lmaj promast: inhibitors of Leishmania major promastigote growth; Leishmania major promastigotes, resazurin fluorescence viability; inhibition, % at 10 µM; 200,000 tested, 9% active; AID 1063; in the data active = inhibition above about 50%;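 also: promastigotes grown with compound for 44 hours at 28 °C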
S1P4 agonist: human S1P4 receptor agonism; O95977; S1P4-expressing cell line, agonist reporter assay; activation, % at 4.98 µM; 220,000 tested, 0.35% active; AID 1509; in the data active = activation above about 11%;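 also: 0% = DMSO vehicle and 100% = reference agonist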
Mdm2 ligase inh: inhibitors of human Mdm2 E3 ubiquitin ligase. Q00987. cell-based MDM2 ubiquitination luciferase reporter, 2 h; 0 = plate control, 100 = twice control, blank-subtracted. signal enhancement, % at 5 µM. 210,000 tested, 0.11% active. AID 1230;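 active = signal enhancement of 30% or more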;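 also: luminescence tracks abundance of the self-degrading MDM2-luciferase fusion protein; higher signal means inhibition of MDM2 E3 ligase activity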
Target sequence (Q00987 whole entry, looked up, the tested form may be a part): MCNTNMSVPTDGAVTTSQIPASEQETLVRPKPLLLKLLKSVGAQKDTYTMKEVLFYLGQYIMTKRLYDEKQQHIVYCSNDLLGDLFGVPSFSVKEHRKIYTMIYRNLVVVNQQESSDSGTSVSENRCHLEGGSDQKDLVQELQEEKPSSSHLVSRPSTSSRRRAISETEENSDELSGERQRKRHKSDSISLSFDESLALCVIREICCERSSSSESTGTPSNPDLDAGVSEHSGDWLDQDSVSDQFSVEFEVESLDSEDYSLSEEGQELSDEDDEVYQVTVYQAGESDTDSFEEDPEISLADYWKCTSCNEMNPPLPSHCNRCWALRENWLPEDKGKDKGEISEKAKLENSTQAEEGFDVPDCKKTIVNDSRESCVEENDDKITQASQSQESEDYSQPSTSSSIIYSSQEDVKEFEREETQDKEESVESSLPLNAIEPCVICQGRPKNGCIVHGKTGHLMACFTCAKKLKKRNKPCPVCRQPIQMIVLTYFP
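Test system: stable mammalian line carrying autodegrading MDM2–luciferase fusion reporter; quantity: 2000 cells in each well; times: 4 h cell settling then 2 h compound exposure, 37 °C; detection: luminescence with SteadyLite reagent, 15 min at room temperature; evaluation: percent signal gain over controls, blank-subtracted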
S1P4 antagonist: antagonists of human S1P4 receptor | O95977 | S1P4-expressing cells, antagonist mode, reporter read-out | inhibition, % at 4.98 µM | 220,000 tested, 0.26% active | AID 1510; in the data active = inhibition above about 29%;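 also: 0% = wells stimulated with agonist and 100% = vehicle wells without agonist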
Starred values were filed as active, the others as inactive; . = no result given.

SMILES	S1P3 antag	Lmaj promast	S1P4 agonist	Mdm2 ligase inh	S1P4 antagonist
CC(C)(C)Nc1nc(NN)nc(NC(C)(C)C)n1	.	81.0*	-0.9	-7.8	-4.5
O=C(CSc1nc2c(c(=O)[nH]1)CCCC2)Nc1ccc(Cl)cc1F	-31.3	2.6	2.5	-13.2	-17.6
CS(=O)(=O)N1CCN(c2ccccc2NC(=O)c2ccc([N+](=O)[O-])o2)CC1	7.7	100.2*	-0.3	-13.3	-11.2
CCCOc1ccc(/C(O)=C2/C(=O)C(=O)N(CCN(C)C)C2c2ccncc2)cc1 (stereo unspecified)	.	2.1	36.2*	.	-2.8
CCO[C@@H]1OC(C(=O)N2CCCCCCC2)=C[C@H](c2ccc3c(c2)OCO3)[C@H]1CCCO	-4.8	-1.1	-1.1	.	17.9
Cc1ccc(-c2csc(N(CC3CCCO3)C(=O)c3ccco3)n2)cc1 (stereo unspecified)	-8.0	75.8*	1.4	-6.0	-10.8
O=C(CC1S/C(=N/N=C/c2c[nH]c3ccc(OCc4ccccc4)cc23)NC1=O)Nc1ccccc1 (stereo unspecified)	-3.0	-6.6	0.2	3.6	-3.7
c1ccc(-c2nc3ccccn3c2NC2CCCC2)nc1	-18.6	100.3*	-0.2	-5.7	-3.0
CCOC(=O)C(C(=O)OCC)C(CC(=O)C1CC1)c1ccccc1 (stereo unspecified)	30.0	1.5	1.9	-19.3	-3.4
CCOC(=O)NC(=O)c1cn(CCNCCO)c(=O)[nH]c1=O	4.8	-4.8	-1.6	-1.6	-5.5
CN(C)c1ncc(S(=O)(=O)c2ccc(Cl)cc2)c(-c2ccccc2)n1	.	-4.2	0.1	-0.5	-4.6
Cc1ccc(NCc2nnc(SC(C)C(=O)N/N=C/c3ccc(C)o3)n2-c2ccccc2)cc1 (stereo unspecified)	.	5.0	1.6	-18.5	-0.1
Cc1ccc(C(=O)N(Cc2ccc3c(c2)OCO3)Cc2nc3ccccc3c(=O)[nH]2)cc1	.	95.6*	-1.5	-4.1	-1.8
O=C(Nc1ccccn1)C(F)(F)C(F)(F)C(F)(F)C(F)(F)C(=O)Nc1ccccn1	2.8	69.8*	0.2	-9.1	-15.2
CC(=O)Nc1nnc(-c2ccco2)o1	6.2	-7.0	-1.5	-8.1	-1.8
CCN1CCN(CCNC(=O)c2ccc(/C=C3\Sc4ccccc4N(Cc4ccccc4F)C3=O)cc2)CC1	2.2	100.4*	2.5	-9.2	-36.9
CCN(CC)S(=O)(=O)c1cccc(NC(=O)c2ccc(Sc3nncn3C)c([N+](=O)[O-])c2)c1	-5.0	-8.4	2.5	11.6	-4.5
CN(CCOCCOc1ccc2ccccc2c1)Cc1ccccc1	.	99.7*	1.5	-9.1	-4.0
Cc1nc([N+](=O)[O-])c(Br)n1CC(=O)c1ccc(F)cc1	18.1	89.1*	0.5	-9.4	1.4
CCOc1ccc(CN2CCN(C3CCSCC3)CC2CCO)cc1 (stereo unspecified)	-6.7	73.2*	-0.1	-4.3	-9.1
CC1CCCCN1S(=O)(=O)c1ccc(C(=O)Nc2nnc(-c3ccncc3)o2)cc1 (stereo unspecified)	-14.7	8.3	0.9	-3.7	12.0
Cc1ccc2[nH]c3c(=O)n(CCC4=CCCCC4)cnc3c2c1	.	-3.6	1.3	-6.9	-5.4
COc1ccc(N2CCN(C(c3ccccc3)c3nnnn3Cc3ccc(F)cc3)CC2)cc1 (stereo unspecified)	21.2	66.1*	1.1	-22.6	-1.1
COc1cc(OC)cc(C(=O)NCc2nc(-c3ccccc3)no2)c1	29.6	67.8*	3.5	-8.3	-33.2
O=C(c1ccc(-c2ccc([N+](=O)[O-])cc2)o1)N1CCCCC1	1.3	99.6*	2.7	-43.2	-3.1
SMILES	S1P3 antag	Lmaj promast	S1P4 agonist	Mdm2 ligase inh	S1P4 antagonist
COc1cccc(NC(=O)CSc2nncn2N)c1	-28.1	-9.1	0.4	-13.0	-12.9
CCC(C)[C@H](NC(=O)Nc1ccccc1F)C(=O)OC (stereo partly specified)	6.2	.	-1.3	2.1	0.1
O=S(=O)(Cc1ccccc1)N1CCN(C/C=C/c2ccccc2)CC1	-8.9	70.7*	-0.1	-2.7	-4.2
COCCNC(=O)c1onc(CSc2ccccc2)c1C(=O)O	.	-7.0	-0.2	-11.9	0.7
CC1(C)NC(=O)N(CCOCCOc2ccccc2-c2ccccc2)C1=O	-15.0	-0.5	0.3	-0.2	5.5
Cc1cccc(NC(=O)CSc2nnc(CNC(=O)c3ccc(S(=O)(=O)N(C)C)cc3)n2-c2cccc(C)c2)c1	-10.6	72.1*	1.3	-6.6	-7.0
NC(=O)C1CCN(CC(=O)Nc2cccnc2Cl)CC1	-3.0	-5.2	-1.3	5.5	-8.0
COc1ccc(SCC(=O)Nc2ccc(N3CCN(C)CC3)c(F)c2)cc1	-22.1	94.0*	1.4	-3.4	-7.1
Cc1c(Cl)cccc1NC(=S)NCc1ccccc1	.	72.5*	-1.2	.	-8.0
O=C(CSc1nnc2ccccn12)N1CCc2ccccc21	6.0	-6.8	0.4	-5.2	-4.6
Cc1cccc(/C=C/C(=O)c2ccc(NC3=NCCCS3)cc2)c1	9.4	77.0*	1.7	-6.8	-8.6
COc1ccc2c(c1)C(=O)C(=O)N2	6.4	-6.8	-2.0	-13.9	-20.9
Cc1ccc(C(=O)Nc2cc(C(C)C)c(O)c(C(C)C)c2)cc1	25.4	-0.1	0.4	6.8	-3.5
O=C(CCS(=O)(=O)c1ccccc1)Nc1nc(-c2ccccn2)cs1	-31.8	92.1*	0.0	.	-8.3
CCN(CC)S(=O)(=O)c1ccc(C(=O)Nc2ccc(Cc3ccncc3)cc2)cc1	-7.5	99.1*	0.9	-11.8	-9.1
CCc1ccc(C2c3[nH]c4ccccc4c3CCN2C(=O)CNC(N)=O)cc1 (stereo unspecified)	-5.7	16.5	-1.2	-26.7	1.4
CCCN1CCC(NC(=O)Nc2cccc3ccccc23)CC1	6.5	.	-0.3	-12.0	-7.7
CCCCOc1cccc(C(=O)NC(=S)Nc2cccc(NC(=O)c3ccccc3Cl)c2)c1	4.7	20.3	0.7	.	-12.2
CCOc1ccc2[nH]c(=O)c(CN(Cc3ccco3)C(CC)c3nnnn3Cc3ccccc3)cc2c1 (stereo unspecified)	12.3	41.4	0.1	0.4	-0.3
CN(C)CC(C)(C)NS(=O)(=O)c1ccc(Cl)cc1	-5.2	-5.1	0.0	-16.9	-12.3
c1ccc(-c2noc(CSc3nnc(Cc4cccs4)n3-c3ccccc3)n2)cc1	-3.7	65.1*	0.2	-7.3	-8.1
O=C(CCNc1cccc(Cl)c1)c1ccco1	-8.0	83.2*	-1.8	8.6	0.6
COc1ccccc1Cn1nnc2c(=O)[nH]c(C3CCN(C(=O)c4ccc(F)cc4)CC3)nc21	-5.1	-3.5	1.4	-39.8	-12.1
COc1ccc(C(=O)Nc2cccc(OC)c2)cc1	19.5	-3.5	-0.7	-29.8	-16.6
Cc1cccc(NS(=O)(=O)c2ccc3c(c2)OCCO3)c1	.	73.7*	-1.6	1.3	1.9
Cc1ccc(S(=O)(=O)NCC(=O)OCc2csc(-c3ccccc3)n2)cc1	-7.3	41.3	0.1	-2.3	-12.4
